The text below walks through data of ChEMBL document CHEMBL3286234, “Synthesis, Characterization, and in Vitro Evaluation of a New TSPO-Selective Bifunctional Chelate Ligand” (ACS Med Chem Lett, 2014).

Calls of active or inactive are those of the source. The calls are words filed in the database; no cut-off is given here.

By Ki is commonly meant a dissociation constant, usually derived from enzyme kinetics or from competition with a known ligand. Read a low Ki as higher affinity. What is called IC50 is the concentration at which inhibition is half-maximal.

One assay addresses Translocator protein (Rattus norvegicus, UniProt P16257). Description: Displacement of [3H]PK11195 from TSPO in rat C6 cell membrane after 90 mins by radioligand binding assay. It counts as cell membranes. In outline:
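Affinity for TSPO was measured on membrane extracts of C6 glioma cells and reported as Ki (nM).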
For orientation: Loss of bound radioactivity is the signal in a displacement assay; it reports binding, not function.

The nature of assay [1]: Induction of double strand breaks in supercoiled pET plasmid DNA (unknown origin) at 10 uM pretreated for 2 hrs by agarose gel electrophoresis in presence of CuCl2 and GSH. The procedure, abridged:
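Ligand (0.5, 1, 2 or 10 μM) preincubated 2 h with CuCl2 (5 equiv) and GSH (50 equiv), then reacted with pET plasmid for 1 h at 37 °C. Products separated on 1% agarose gel stained with ethidium bromide and scored as supercoiled (I), open circular (II) and linear (III) forms.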

For assay [2], the system named is C6. Description: Cytotoxicity against rat C6 cells overexpressing TSPO assessed as inhibition of cell viability after 72 hrs by MTT assay. It counts as functional, cell-based. The settings on record: C6, 72 h. The procedure, abridged: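 Cells exposed to drug over 0.05 to 100 μM at 37 °C for 72 h; IC50 reported.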
(In general: Formazan colour is commonly taken as a measure of viable cells.)

Assay [3] in a line: Induction of double strand breaks in supercoiled pET plasmid DNA (unknown origin) at 0.5 to 10 uM pretreated for 2 hrs by agarose gel electrophoresis in presence of CuCl2 and GSH. In outline: (§1)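 Compound preincubated 2 h with CuCl2 (5 equiv) and GSH (50 equiv), then reacted with pET plasmid DNA for 1 h at 37 °C at 0.5, 1, 2 or 10 μM. Forms I, II and III resolved on 1% agarose gel stained with ethidium bromide. Controls were untreated DNA and CuCl2 plus GSH alone.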

Assay [4] relates to C6. Description: Antiproliferative activity in rat C6 cells assessed as proportion of cells with depolarized mitochondrial membrane potential at 10 uM after 24 hrs by JC-1 staining based flow cytometry (reference value: 0.21%). It counts as functional. (Flow cytometry measures light scatter and fluorescence of single cells or particles in a stream.)
Assay [5] has as its system A2780cisR. As to the kind of experiment: Cytotoxicity against human A2780cisR cells assessed as inhibition of cell viability after 72 hrs by MTT assay. Type of assay: functional, cell-based. The procedure, abridged: (§2)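 Cells treated across 0.05 to 100 μM and incubated 72 h at 37 °C; IC50 in μM.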
The subject of assay [6] is C6. As to the kind of experiment: Cell cycle arrest in rat C6 cells assessed as proportion of cells at G2/M phase at 0.3 uM after 72 hrs by propidium iodide staining based flow cytometry (reference value: 28.02%). It counts as functional.
Another assay relates to A2780. Description: Cytotoxicity against cisplatin-sensitive human A2780 cells assessed as inhibition of cell viability after 72 hrs by MTT assay. Type of assay: functional, cell-based. The settings on record: A2780, 72 h. The procedure, abridged:
as §2

Assay [7] concerns C6. Description: Cell cycle arrest in rat C6 cells assessed as proportion of cells at sub-G1 phase at 0.3 uM after 72 hrs by propidium iodide staining based flow cytometry (reference value: 5.89%). It counts as functional.
A short description of assay [8]: Induction of double strand breaks in supercoiled pET plasmid DNA (unknown origin) at 10 uM pretreated for 2 hrs by agarose gel electrophoresis in absence of CuCl2. In outline: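 Compound at 10 μM, without CuCl2, incubated with pET plasmid DNA. Supercoiled, open circular and linear forms resolved on 1% agarose gel stained with ethidium bromide.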
Assay [9] deals with C6. Description: Cell cycle arrest in rat C6 cells at 10 uM after 24 hrs by propidium iodide staining based flow cytometry. It counts as functional. The procedure, abridged: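 C6 glioma cells exposed to 10 μM for 24 h, then cell cycle histograms recorded by flow cytometry. Untreated cells served as control.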
Assay [10] relates to C6. As to the kind of experiment: Induction of mitochondrial and nuclear structure modification in rat C6 cells assessed as fragmented nuclei and mitochondria at 10 uM after 24 hrs by MitoTracker Red/DAPI staining based fluorescence microscopy. It counts as functional, cell-based. The procedure, abridged:
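C6 glioma cells exposed at 10 μM for 24 h, then stained with MitoTracker Red for mitochondria and DAPI for nuclei. Morphology assessed with a digital imaging system. Untreated cells served as control.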

The nature of assay [11]: Induction of single strand breaks in supercoiled pET plasmid DNA (unknown origin) at 0.5 to 10 uM pretreated for 2 hrs by agarose gel electrophoresis in presence of CuCl2 and GSH. The procedure, abridged: as §1
Assay [12] relates to C6. As to the kind of experiment: Cell cycle arrest in rat C6 cells assessed as proportion of cells at S phase at 0.3 uM after 72 hrs by propidium iodide staining based flow cytometry (reference value: 11.15%). Type of assay: functional.
Assay [13] deals with A2780cisR. As to the kind of experiment: Resistance factor, ratio of IC50 for human A2780cisR cells to IC50 for cisplatin-sensitive human A2780 cells. It counts as functional.
In assay [14] the test system is C6. Description: Cell cycle arrest in rat C6 cells assessed as proportion of cells at G0/G1 phase at 0.3 uM after 72 hrs by propidium iodide staining based flow cytometry (reference value: 54.94%). It counts as functional.

Chain of Translocator protein (P16257 whole entry, looked up): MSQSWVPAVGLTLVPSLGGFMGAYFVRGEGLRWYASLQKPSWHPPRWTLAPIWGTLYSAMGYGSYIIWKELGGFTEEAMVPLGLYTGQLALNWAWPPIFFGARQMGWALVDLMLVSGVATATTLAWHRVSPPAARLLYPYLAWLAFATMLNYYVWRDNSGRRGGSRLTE

`CCCN(CCC)C(=O)Cc1c(-c2ccc(Cl)cc2)nc2c(N)cccn12` gave a Ki at Translocator protein of 0.0016 µM. Besides, the outcome in [1] was inactive. In the assay with C6 [2], the IC50 worked out at 19.7 µM.

As for `CCCN(CCC)C(=O)Cc1c(-c2ccc(Cl)cc2)nc2c(NC(=O)CN(Cc3ccccn3)Cc3ccccn3)cccn12`, the result (in assay [3]; in the assay on C6 [10]) was Active. For the same compound, the Activity in the assay on C6 [4] was found to be 2.47%; in the assay on C6 [6], 28.69%; in the assay with C6 [7], 9.06%; in the assay on C6 [12], 13.18%; in the assay with C6 [14], 49.07%. Further, the IC50 stood at 9.21 µM in the assay with A2780cisR [5], 9.02 µM in the assay on A2780 and 0.27 µM in the assay on C6 [2]. The inhibition constant (Ki) at Translocator protein was 0.239 µM. Further, the result (in assay [8]; in the assay with C6 [9]; in assay [11]) was inactive. The “Ratio IC50” value in the assay on A2780cisR [13] is reported as 1.02.
